# The source made the active and inactive calls. The rule behind the calls is not given here.
# Experiments:
# [1] = tested on: Salmonella typhi; assay: Antimicrobial activity against Salmonella typhi ATCC 23564 assessed as diameter of inhibition zone at 40 uM after 24 hrs by Kirby -Baur disc diffusion method; format: functional, Salmonella enterica subsp. enterica serovar Typhi; conditions: Salmonella enterica, ATCC 23564, 24 h; read-out: DIZ
# [2] = tested on: Staphylococcus aureus; assay: Antimicrobial activity against Staphylococcus aureus ATCC 11632 after 24 hrs by broth micro serial dilution method; format: functional; conditions: ATCC 11632, 24 h
# Method in brief: (§1)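 This was broth microdilution in autoclaved Mueller-Hinton broth. 150 µL of compound per well was serially diluted […], and 50 µL of test organism was added. Plates were incubated 24 h at 37 °C and optical density was read.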
# [3] = tested on: Aspergillus niger; assay: Antifungal activity against Aspergillus niger MTCC 1108 assessed as zone of inhibition at 80 uM after 48 hrs by disc diffusion method; format: functional; conditions: MTCC 1108, 48 h, read-out: IZ
# Method in brief: (§2)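 Spores from 4-day potato dextrose agar cultures, suspended in sterile water at 1.5 × 10⁵ CFU/mL. 0.2 mL was spread on potato dextrose agar. 5 mm filter-paper discs soaked with test compound were laid on the lawn. Incubation was 48 h at 28 °C, then the inhibition zone was measured in mm. Fluconazole was the positive control and acetone the negative control.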
# [4] = tested on: Bacillus cereus; assay: Antimicrobial activity against Bacillus cereus MTCC 7350 assessed as diameter of inhibition zone at 20 uM after 24 hrs by Kirby -Baur disc diffusion method; format: functional; conditions: MTCC 7350, 24 h, read-out: DIZ
# Method in brief: (§3)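 Kirby-Bauer disc diffusion was used. Acetone stocks (160 µM) were serially doubled down to 80, 40 and 20 µM. 4 µL of each went onto 5 mm sterile paper discs, which were dried 30 min at 50 °C. Inoculum was 1.5 × 10⁸ CFU/mL diluted to 3 × 10² CFU/mL, and 50 µL was spread on Mueller-Hinton agar. After 24 h at 37 °C the inhibition-zone diameter was measured. Ciprofloxacin served as positive control.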
# [5] = tested on: Aspergillus flavus; assay: Antifungal activity against Aspergillus flavus MTCC 1021 after 48 hrs; format: functional; conditions: MTCC 1021, 48 h
# [6] = tested on: Salmonella typhi; assay: Antimicrobial activity against Salmonella typhi ATCC 23564 assessed as diameter of inhibition zone at 80 uM after 24 hrs by Kirby -Baur disc diffusion method; format: functional, Salmonella enterica subsp. enterica serovar Typhi; conditions: Salmonella enterica, ATCC 23564, 24 h; read-out: DIZ
# [7] = tested on: HepG2; assay: Cytotoxicity against human HepG2 cells after 24 hrs by MTT assay; format: functional, cell-based
# Method in brief: (§4)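 The MTT assay seeded 5 × 10⁴ cells per well and grew them 24 h in RPMI 1640 with compound at 2.5–200 µM. Medium without cells was the blank and adriamycin the positive control. MTT was added for 4 h at 37 °C, formazan was solubilised, and absorbance was read at 570 nm. IC50 is the concentration that cuts viability 50% against untreated cells.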
# [8] = tested on: HCT-116; assay: Cytotoxicity against human HCT116 cells after 24 hrs by MTT assay; format: functional, cell-based; method in brief: as §4
# [9] = tested on: Pseudomonas aeruginosa; assay: Antimicrobial activity against Pseudomonas aeruginosa ATCC 15499 assessed as diameter of inhibition zone at 20 uM after 24 hrs by Kirby -Baur disc diffusion method; format: functional; method in brief: as §3
# [10] = tested on: QG-56; assay: Cytotoxicity against human QG56 cells after 24 hrs by MTT assay; format: functional, cell-based; method in brief: as §4
# [11] = tested on: Bacillus cereus; assay: Antimicrobial activity against Bacillus cereus MTCC 7350 assessed as diameter of inhibition zone at 80 uM after 24 hrs by Kirby -Baur disc diffusion method; format: functional; conditions: MTCC 7350, 24 h, read-out: DIZ; method in brief: as §3
# [12] = tested on: Trichoderma viride; assay: Antifungal activity against Trichoderma viride MTCC 1107 assessed as zone of inhibition at 80 uM after 48 hrs by disc diffusion method; format: functional; conditions: MTCC 1107, 48 h, read-out: IZ; method in brief: as §2
# [13] = tested on: Curvularia lunata; assay: Antifungal activity against Curvularia lunata MTCC 581 assessed as zone of inhibition at 40 uM after 48 hrs by disc diffusion method; format: functional; conditions: MTCC 581, 48 h, read-out: IZ; method in brief: as §2
# [14] = tested on: Aspergillus flavus; assay: Antifungal activity against Aspergillus flavus MTCC 1021 assessed as zone of inhibition at 80 uM after 48 hrs by disc diffusion method; format: functional; conditions: MTCC 1021, 48 h, read-out: IZ; method in brief: as §2
# [15] = tested on: HeLa; assay: Cytotoxicity against human HeLa cells after 24 hrs by MTT assay; format: functional, cell-based; method in brief: as §4
# [16] = tested on: Aspergillus flavus; assay: Antifungal activity against Aspergillus flavus MTCC 1021 assessed as zone of inhibition at 20 uM after 48 hrs by disc diffusion method; format: functional; method in brief: as §2
# [17] = tested on: Pseudomonas aeruginosa; assay: Antimicrobial activity against Pseudomonas aeruginosa ATCC 15499 assessed as diameter of inhibition zone at 80 uM after 24 hrs by Kirby -Baur disc diffusion method; format: functional; conditions: ATCC 15499, 24 h, read-out: DIZ; method in brief: as §3
# [18] = tested on: Trichoderma viride; assay: Antifungal activity against Trichoderma viride MTCC 1107 after 48 hrs; format: functional; conditions: MTCC 1107, 48 h
# [19] = tested on: Bacillus cereus; assay: Antimicrobial activity against Bacillus cereus MTCC 7350 assessed as diameter of inhibition zone at 40 uM after 24 hrs by Kirby -Baur disc diffusion method; format: functional; conditions: MTCC 7350, 24 h, read-out: DIZ; method in brief: as §3
# [20] = tested on: Aspergillus niger; assay: Antifungal activity against Aspergillus niger MTCC 1108 after 48 hrs; format: functional; conditions: MTCC 1108, 48 h
# [21] = tested on: Escherichia coli; assay: Antimicrobial activity against Escherichia coli ATCC 35218 after 24 hrs by broth micro serial dilution method; format: functional; conditions: ATCC 35218, 24 h; method in brief: as §1
# [22] = tested on: Trichoderma viride; assay: Antifungal activity against Trichoderma viride MTCC 1107 assessed as zone of inhibition at 40 uM after 48 hrs by disc diffusion method; format: functional; conditions: MTCC 1107, 48 h, read-out: IZ; method in brief: as §2
# [23] = tested on: Pseudomonas aeruginosa; assay: Antimicrobial activity against Pseudomonas aeruginosa ATCC 15499 assessed as diameter of inhibition zone at 40 uM after 24 hrs by Kirby -Baur disc diffusion method; format: functional; conditions: ATCC 15499, 24 h, read-out: DIZ; method in brief: as §3
# [24] = tested on: Escherichia coli; assay: Antimicrobial activity against Escherichia coli ATCC 35218 assessed as diameter of inhibition zone at 40 uM after 24 hrs by Kirby -Baur disc diffusion method; format: functional; conditions: ATCC 35218, 24 h, read-out: DIZ; method in brief: as §3
# [25] = tested on: Aspergillus flavus; assay: Antifungal activity against Aspergillus flavus MTCC 1021 assessed as zone of inhibition at 40 uM after 48 hrs by disc diffusion method; format: functional; conditions: MTCC 1021, 48 h, read-out: IZ; method in brief: as §2
# [26] = tested on: Mus musculus; assay: Antiinflammatory activity in mouse assessed as inhibition of carrageenan-induced increase in paw volume at 200 mg/kg administered 1 hr prior to carrageenan challenge measured after 3 hrs relative to control; format: functional
# Method in brief: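 Mice were fasted 2 h and placed in groups of five. Controls received saline i.p. Phenylbutazone was given at 100 mg/kg i.p., curcumin at 200 mg/kg i.p., and derivatives at 200 mg/kg. After 1 h, 0.1 mL of 1% carrageenan in saline was injected subplantar into the right hind paw. Paw volume was followed by plethysmometer for 3 h, and % inhibition was calculated as (Vc − Vt)/Vc × 100.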
# [27] = tested on: Pseudomonas aeruginosa; assay: Antimicrobial activity against Pseudomonas aeruginosa ATCC 15499 after 24 hrs by broth micro serial dilution method; format: functional; conditions: ATCC 15499, 24 h; method in brief: as §1
# [28] = tested on: Escherichia coli; assay: Antimicrobial activity against Escherichia coli ATCC 35218 assessed as diameter of inhibition zone at 80 uM after 24 hrs by Kirby -Baur disc diffusion method; format: functional; conditions: ATCC 35218, 24 h, read-out: DIZ; method in brief: as §3
# [29] = tested on: Staphylococcus aureus; assay: Antimicrobial activity against Staphylococcus aureus ATCC 11632 assessed as diameter of inhibition zone at 20 uM after 24 hrs by Kirby -Baur disc diffusion method; format: functional; conditions: ATCC 11632, 24 h, read-out: DIZ; method in brief: as §3
# [30] = tested on: Bacillus cereus; assay: Antimicrobial activity against Bacillus cereus MTCC 7350 after 24 hrs by broth micro serial dilution method; format: functional; conditions: MTCC 7350, 24 h; method in brief: as §1
# [31] = tested on: Salmonella typhi; assay: Antimicrobial activity against Salmonella typhi ATCC 23564 assessed as diameter of inhibition zone at 20 uM after 24 hrs by Kirby -Baur disc diffusion method; format: functional, Salmonella enterica subsp. enterica serovar Typhi; conditions: Salmonella enterica, ATCC 23564, 24 h; read-out: DIZ
# [32] = tested on: Staphylococcus aureus; assay: Antimicrobial activity against Staphylococcus aureus ATCC 11632 assessed as diameter of inhibition zone at 80 uM after 24 hrs by Kirby -Baur disc diffusion method; format: functional; conditions: ATCC 11632, 24 h, read-out: DIZ; method in brief: as §3
# [33] = tested on: Curvularia lunata; assay: Antifungal activity against Curvularia lunata MTCC 581 assessed as zone of inhibition at 20 uM after 48 hrs by disc diffusion method; format: functional; conditions: MTCC 581, 48 h, read-out: IZ; method in brief: as §2
# [34] = tested on: Trichoderma viride; assay: Antifungal activity against Trichoderma viride MTCC 1107 assessed as zone of inhibition at 20 uM after 48 hrs by disc diffusion method; format: functional; conditions: MTCC 1107, 48 h, read-out: IZ; method in brief: as §2
# [35] = tested on: Aspergillus niger; assay: Antifungal activity against Aspergillus niger MTCC 1108 assessed as zone of inhibition at 40 uM after 48 hrs by disc diffusion method; format: functional; conditions: MTCC 1108, 48 h, read-out: IZ; method in brief: as §2
# [36] = tested on: Salmonella typhi; assay: Antimicrobial activity against Salmonella typhi ATCC 23564 after 24 hrs by broth micro serial dilution method; format: functional, Salmonella enterica subsp. enterica serovar Typhi; conditions: Salmonella enterica, ATCC 23564, 24 h
# [37] = tested on: Staphylococcus aureus; assay: Antimicrobial activity against Staphylococcus aureus ATCC 11632 assessed as diameter of inhibition zone at 40 uM after 24 hrs by Kirby -Baur disc diffusion method; format: functional; conditions: ATCC 11632, 24 h, read-out: DIZ; method in brief: as §3
# [38] = tested on: Escherichia coli; assay: Antimicrobial activity against Escherichia coli ATCC 35218 assessed as diameter of inhibition zone at 20 uM after 24 hrs by Kirby -Baur disc diffusion method; format: functional; conditions: ATCC 35218, 24 h, read-out: DIZ; method in brief: as §3
# [39] = tested on: Curvularia lunata; assay: Antifungal activity against Curvularia lunata MTCC 581 after 48 hrs; format: functional; conditions: MTCC 581, 48 h
# [40] = tested on: Aspergillus niger; assay: Antifungal activity against Aspergillus niger MTCC 1108 assessed as zone of inhibition at 20 uM after 48 hrs by disc diffusion method; format: functional; conditions: MTCC 1108, 48 h, read-out: IZ; method in brief: as §2
# [41] = tested on: Curvularia lunata; assay: Antifungal activity against Curvularia lunata MTCC 581 assessed as zone of inhibition at 80 uM after 48 hrs by disc diffusion method; format: functional; conditions: MTCC 581, 48 h, read-out: IZ; method in brief: as §2
structure (smiles),measurement,setting,value
COc1cc(/C=C/C(O)=C/C(/C=C/c2ccc(O)c(OC)c2)=N/c2ccc(S(=O)(=O)Nc3ccccn3)cc2)ccc1O,zone of inhibition at 40 µM,[1],14 mm
same,MIC,[2],20 µM
same,zone of inhibition at 80 µM,[3],14 mm
same,zone of inhibition at 20 µM,[4],11 mm
same,MIC,[5],> 80 µM
same,zone of inhibition at 80 µM,[6],18 mm
same,IC50,[7],25 µM
same,IC50,[8],25 µM
same,diameter of the inhibition zone (DIZ),[9],inactive
same,IC50,[10],50 µM
same,zone of inhibition at 80 µM,[11],19 mm
same,zone of inhibition at 80 µM,[12],17 mm
same,zone of inhibition at 40 µM,[13],9 mm
same,zone of inhibition at 80 µM,[14],12 mm
same,IC50,[15],50 µM
same,inhibition zone (IZ),[16],inactive
same,zone of inhibition at 80 µM,[17],13 mm
same,MIC,[18],20 µM
same,zone of inhibition at 40 µM,[19],16 mm
same,MIC,[20],40 µM
same,MIC,[21],20 µM
same,zone of inhibition at 40 µM,[22],13 mm
same,zone of inhibition at 40 µM,[23],11 mm
same,zone of inhibition at 40 µM,[24],19 mm
same,zone of inhibition at 40 µM,[25],9 mm
same,inhibition in vivo at 200 mg/kg,[26],37%
same,MIC,[27],20 µM
same,zone of inhibition at 80 µM,[28],20 mm
same,zone of inhibition at 20 µM,[29],11 mm
same,MIC,[30],20 µM
same,zone of inhibition at 20 µM,[31],11 mm
same,zone of inhibition at 80 µM,[32],18 mm
same,zone of inhibition at 20 µM,[33],9 mm
same,zone of inhibition at 20 µM,[34],10 mm
same,zone of inhibition at 40 µM,[35],12 mm
same,MIC,[36],20 µM
same,zone of inhibition at 40 µM,[37],17 mm
same,zone of inhibition at 20 µM,[38],15 mm
same,MIC,[39],> 80 µM
same,zone of inhibition at 20 µM,[40],9 mm
same,zone of inhibition at 80 µM,[41],12 mm

# From ChEMBL document CHEMBL2384906, “Biological activity, design, synthesis and structure activity relationship of some novel derivatives of curcumin containing sulfonamides” (Eur J Med Chem, 2013)
